Measured values reported in ChEMBL document CHEMBL1926667, “The synthesis of 2-nitroaryl-1,2,3,4-tetrahydroisoquinolines, nitro-substituted 5,6-dihydrobenzimidazo[2,1-a]isoquinoline N-oxides and related heterocycles as potential bioreducible substrates for the enzymes NAD(P)H: quinone oxidoreductase 1 and E. coli nitroreductase” (Bioorg Med Chem Lett, 2011).

Legend:
Escherichia coli [1] = experiment: Activation of Escherichia coli nitroreductase assessed as specific activity per mg of protein at 100 uM by measuring decrease in substrate concentration by HPLC analysis
In short: (§1)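 Reduction by human NQO1 or E. coli NR followed by the disappearance of substrate over time; specific activity is the rate of substrate reduction at 37 °C. Relative activity is the specific activity compared with CB-1954.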

[2] = molecular target: NAD(P)H dehydrogenase [quinone] 1 (Homo sapiens) (UniProt P15559); experiment: Activation of human NQO1 assessed as decrease in substrate concentration at 100 uM by HPLC analysis relative to CB-1954; in short: as §1
[3] = molecular target: NAD(P)H dehydrogenase [quinone] 1 (Homo sapiens) (UniProt P15559); experiment: Activation of human NQO1 assessed as specific activity per mg of protein at 100 uM by measuring decrease in substrate concentration by HPLC analysis; in short: as §1
Escherichia coli [4] = experiment: Activation of Escherichia coli nitroreductase assessed as decrease in substrate concentration at 100 uM by HPLC analysis relative to CB-1954; in short: as §1
Escherichia coli [5] = experiment: Activation of Escherichia coli nitroreductase assessed as specific activity per mg of protein at 100 uM by measuring decrease in NADH concentration
In short: (§2)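 Human NQO1 or E. coli NR reduction followed by the fall in NADH concentration over time; specific activity is the rate of reduction per enzyme at 37 °C. Relative values are the specific activity compared with CB-1954.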

Escherichia coli [6] = experiment: Activation of Escherichia coli nitroreductase assessed as decrease in NADH concentration at 100 uM relative to CB-1954; in short: as §2
[7] = Solubility of the compound in 10 mM phosphate buffer with 10% DMSO at pH 7; format: physicochemical
Escherichia coli [8] = experiment: Activation of Escherichia coli nitroreductase assessed as specific activity per mg of protein at 50 uM by measuring decrease in substrate concentration by HPLC analysis
In short: (§3)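 Used for poorly soluble substrates: 50 µM compound in buffer (10 mM phosphate, pH 7) with 10% DMSO, incubated with human NQO1 or E. coli NR at 37 °C. Substrate disappearance was monitored over time. Rates assume a 50 µM starting concentration and no DMSO effect on the enzyme. Relative activity is compared with CB-1954.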

Escherichia coli [9] = experiment: Activation of Escherichia coli nitroreductase assessed as specific activity per mg of protein at 50 uM by measuring decrease in substrate concentration by HPLC analysis relative to CB-1954; in short: as §3
[10] = molecular target: NAD(P)H dehydrogenase [quinone] 1 (Homo sapiens) (UniProt P15559); experiment: Activation of human NQO1 assessed as specific activity per mg of protein at 50 uM by measuring decrease in substrate concentration by HPLC analysis; in short: as §3
[11] = molecular target: NAD(P)H dehydrogenase [quinone] 1 (Homo sapiens) (UniProt P15559); experiment: Activation of human NQO1 assessed as specific activity per mg of protein at 50 uM by measuring decrease in substrate concentration by HPLC analysis relative to CB-1954; in short: as §3
[12] = Solubility of the compound at 100 uM in sodium phosphate buffer with 10% DMSO and 500 uM NADH at pH 7; format: physicochemical; conditions: pH 7, 100 µM

Chain of NAD(P)H dehydrogenase [quinone] 1 (Homo sapiens) (P15559 whole entry): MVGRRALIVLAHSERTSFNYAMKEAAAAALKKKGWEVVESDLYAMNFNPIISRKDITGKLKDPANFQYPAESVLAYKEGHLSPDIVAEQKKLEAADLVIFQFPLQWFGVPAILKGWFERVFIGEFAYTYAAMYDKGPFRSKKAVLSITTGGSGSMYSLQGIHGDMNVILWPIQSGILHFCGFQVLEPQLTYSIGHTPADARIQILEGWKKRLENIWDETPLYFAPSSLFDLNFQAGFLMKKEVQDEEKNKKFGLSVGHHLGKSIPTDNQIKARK

O=C(O)c1cc([N+](=O)[O-])cc([N+](=O)[O-])c1N1CCc2ccccc2C1
Activity (Escherichia coli [1]): 4.22 µmol/min | fold change (FC) [2]: 1.8 | Activity [3]: 0.011 µmol/min | fold change (FC) (Escherichia coli [4]): 2.3

O=C(O)c1cc([N+](=O)[O-])c(N2CCc3ccccc3C2)c([N+](=O)[O-])c1
Activity (Escherichia coli [1]): 0.02 µmol/min | fold change (FC) [2]: < 0.16 | Activity [3]: < 0.001 µmol/min | fold change (FC) (Escherichia coli [4]): 0.01

NC(=O)c1cc([N+](=O)[O-])cc2c1n1c([n+]2[O-])-c2ccccc2CC1
Activity (Escherichia coli [5]): 1.62 µmol/min | fold change (FC) [2]: < 0.16 | Activity [3]: < 0.001 µmol/min | fold change (FC) (Escherichia coli [6]): 0.9

NC(=O)c1cc([N+](=O)[O-])cc([N+](=O)[O-])c1N1CCc2ccccc2C1
Activity (Escherichia coli [5]): 2.82 µmol/min | fold change (FC) [2]: 8.6 | Activity [3]: 0.053 µmol/min | fold change (FC) (Escherichia coli [6]): 1.5

O=[N+]([O-])c1cc(C(F)(F)F)c2c(c1)[n+]([O-])c1n2CCc2c-1cccc2[N+](=O)[O-]
Activity (Escherichia coli [1]): < 0.001 µmol/min | fold change (FC) [2]: < 0.16 | Activity [3]: < 0.001 µmol/min | fold change (FC) (Escherichia coli [4]): < 0.001

O=[N+]([O-])c1cnc2c(c1)[n+]([O-])c1n2CCc2ccccc2-1
Activity (Escherichia coli [1]): 54 µmol/min | fold change (FC) [2]: 27.4 | Activity [3]: 0.17 µmol/min | fold change (FC) (Escherichia coli [4]): 29

O=[N+]([O-])c1ccc2c(c1)[n+]([O-])c1n2CCc2ccccc2-1
Activity (Escherichia coli [1]): 0.5 µmol/min | fold change (FC) [2]: 2.6 | Activity [3]: 0.016 µmol/min | fold change (FC) (Escherichia coli [4]): 0.3

O=[N+]([O-])c1ccc2c(c1)[n+]([O-])c1n2CCc2c-1cccc2[N+](=O)[O-]
Activity (Escherichia coli [5]): 1.51 µmol/min | fold change (FC) [2]: < 0.16 | Activity [3]: < 0.001 µmol/min | fold change (FC) (Escherichia coli [6]): 0.8

NC(=O)c1cc2c(cc1[N+](=O)[O-])[n+]([O-])c1n2CCc2ccccc2-1
Activity (Escherichia coli [1]): < 0.001 µmol/min | fold change (FC) [2]: < 0.16 | Activity [3]: < 0.001 µmol/min | fold change (FC) (Escherichia coli [4]): < 0.001

NC(=O)c1cc2c(cc1[N+](=O)[O-])[n+]([O-])c1n2CCc2c-1cccc2[N+](=O)[O-]
Activity (Escherichia coli [1]): < 0.001 µmol/min | fold change (FC) [2]: < 0.16 | Activity [3]: < 0.001 µmol/min | fold change (FC) (Escherichia coli [4]): < 0.001

O=[N+]([O-])c1ccc2c(c1)-c1n(c3ccc([N+](=O)[O-])cc3[n+]1[O-])CC2
Activity (Escherichia coli [5]): 1.3 µmol/min | fold change (FC) [2]: < 0.16 | Activity [3]: < 0.001 µmol/min | fold change (FC) (Escherichia coli [6]): 0.6

O=[N+]([O-])c1ccc(N2CCc3ccccc3C2)c([N+](=O)[O-])c1
Activity (Escherichia coli [1]): 0.44 µmol/min | fold change (FC) [2]: < 0.16 | Activity [3]: < 0.001 µmol/min | fold change (FC) (Escherichia coli [4]): 0.2

NC(=O)c1cc(N2CCc3ccccc3C2)c([N+](=O)[O-])cc1[N+](=O)[O-]
Activity (Escherichia coli [1]): 4.4 µmol/min | fold change (FC) [2]: 6.8 | Activity [3]: 0.042 µmol/min | fold change (FC) (Escherichia coli [4]): 2.4

NC(=O)c1cc(N2CC2)c([N+](=O)[O-])cc1[N+](=O)[O-]
Activity (Escherichia coli [1]): 1.86 µmol/min | Activity (10'-3umol/min) [3]: 6.2

O=[N+]([O-])c1cc([N+](=O)[O-])c(N2CCc3c(cccc3[N+](=O)[O-])C2)c(C(F)(F)F)c1
solubility [7]: Insoluble

O=[N+]([O-])c1cc([N+](=O)[O-])c(N2CCc3ccccc3C2)c(C(F)(F)F)c1
Activity (Escherichia coli [1]): 41.5 µmol/min | fold change (FC) [2]: 17.7 | Activity [3]: 0.11 µmol/min | fold change (FC) (Escherichia coli [4]): 22.3

O=[N+]([O-])c1cnc(N2CCc3ccccc3C2)c([N+](=O)[O-])c1
Activity (Escherichia coli [1]): 1.49 µmol/min | fold change (FC) [2]: 2.1 | Activity [3]: 0.013 µmol/min | fold change (FC) (Escherichia coli [4]): 0.8

O=[N+]([O-])c1ccc2c(c1)CN(c1c([N+](=O)[O-])cc([N+](=O)[O-])cc1C(F)(F)F)CC2
Activity (Escherichia coli [8]): 2.39 µmol/min | fold change (FC) (Escherichia coli [9]): 1.3 | Activity [10]: 0.076 µmol/min | fold change (FC) [11]: 12.3 | solubility [12]: Insoluble

NC(=O)c1cc([N+](=O)[O-])c(N2CCc3ccccc3C2)c([N+](=O)[O-])c1
Activity (Escherichia coli [1]): < 0.001 µmol/min | fold change (FC) [2]: < 0.16 | Activity [3]: < 0.001 µmol/min | fold change (FC) (Escherichia coli [4]): < 0.001
